Sampled rows, rich in hits. Any-hit rate of the full collection: about 1.6%.
IMP-1 inh-1: IMP-1 metallo-beta-lactamase inhibitors, primary screen, biochemical, epi-absorbance readout, Pseudomonas aeruginosa enzyme; metallo-beta-lactamase IMP-1 (Pseudomonas aeruginosa); purified IMP-1, nitrocefin hydrolysis, epi-absorbance fluorescence; inhibition, % at 5.6 µM; 0.45% of 290,000 active;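 active means inhibition above the mean plus 3 SD of all compounds in the same screening run, cut at about 4.5% in these data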;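 further: 0% = IMP-1 with DMSO and 100% = DMSO wells lacking enzyme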
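assay system = purified recombinant IMP-1 metallo-beta-lactamase enzyme | schedule = 15 min preincubation plus 25 min reaction at 25 °C | signal = Epi-absorbance fluorescence, 480 nm excitation, 530 nm emission | read-out basis = percent inhibition from optical density relative to buffer-blank wells | controls = IMP-1 with DMSO as 0%, enzyme-free DMSO as 100%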
FID counter: compounds displacing fluorescent DNA intercalator, primary screen, artefact control for HCV NS3 helicase inhibitor project, biochemical, FID fluorescence; AID 1845, 2009; DNA fluorescent intercalator displacement; inhibition, % at 7.9 µM; 0.17% of 290,000 active; in the data active means inhibition above about 37%;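 further: 0% = vehicle and 100% = reference compound; higher means more ethidium bromide displaced from hairpin DNA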
HCV core dimer: inhibitors of HCV core protein dimerization, primary screen, biochemical, TR-FRET, high-throughput; TR-FRET GST/Flag-core106 dimerization, 1536-well; inhibition, % at 5 µM; AID 1899, 2009; 0.33% of 300,000 active;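 active means inhibition above the mean of all tested compounds plus 3 SD, set per screening campaign, cut at about 45% in these data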
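Material: Tagged HCV core106 pair (GST and Flag) | Amount: GST-core106 13.5 nM, Flag-core106 17 nM | Medium: KF-containing HEPES buffer, pH 7.45, DTT, CHAPS, BSA | Reagent: Eu donor and XL665 acceptor anti-tag antibodies | Schedule: 4 h at 22.5 °C | Technique: Time-resolved FRET, ex 340 nm, em 617 and 671 nm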
VIM-2 inhibitor: VIM-2 metallo-beta-lactamase inhibitors, primary screen, biochemical, epi-absorbance readout, Pseudomonas aeruginosa enzyme | purified VIM-2, nitrocefin hydrolysis, epi-absorbance fluorescence | inhibition, % at 5.6 µM | 0.89% of 290,000 active;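 active means inhibition above the mean of all tested compounds plus 3 SD, cutoff set per screening run, cut at about 7.5% in these data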;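 further: red hydrolysis product quenches plate fluorescence so inhibitors raise well fluorescence; 0% = enzyme with DMSO and 100% = DMSO without enzyme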
IMP-1 inh-2: IMP-1 metallo-beta-lactamase inhibitors, confirmation, selectivity assay for selective VIM-2 inhibitor project, biochemical, epi-absorbance readout, triplicate; inhibition, % at 5.6 µM; 1,300 tested, under 10 active; shares compounds with VIM-2 inhibitor; AID 1856, 2009; purified IMP-1, nitrocefin hydrolysis, epi-absorbance fluorescence; call rule not given here;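 further: 0% = enzyme with vehicle and 100% = vehicle without enzyme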
VIM-2 FRET ctr: VIM-2 inhibitors in FRET format, confirmation, artefact control for selective VIM-2 inhibitor project, biochemical, epi-absorbance artifact exclusion; 23% of 1,300 active; purified VIM-2, CCF2 FRET substrate hydrolysis; shares compounds with VIM-2 inhibitor; inhibition, % at 5.6 µM;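 active means inhibition above the mean of all tested compounds plus 3 SD, cut at about 19% in these data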;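 further: 0% = VIM-2 plus DMSO and 100% = no enzyme wells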
TEM-1 inh: TEM-1 serine beta-lactamase inhibitors, counter-screen for VIM-2 inhibitor project, biochemical, epi-absorbance, HTS; inhibition, % at 5.6 µM; shares compounds with VIM-2 inhibitor; Purified TEM-1, nitrocefin hydrolysis, epi-absorbance fluorescence; 3% of 1,300 active; AID 1866, 2009;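 active means inhibition above that campaign's mean inhibition plus 3 SD, cut at about 0.46% in these data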;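 further: 0% = TEM-1 with DMSO and 100% = TEM-1 with 100 µM potassium clavulanate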
Target sequence (P62593 whole entry, looked up): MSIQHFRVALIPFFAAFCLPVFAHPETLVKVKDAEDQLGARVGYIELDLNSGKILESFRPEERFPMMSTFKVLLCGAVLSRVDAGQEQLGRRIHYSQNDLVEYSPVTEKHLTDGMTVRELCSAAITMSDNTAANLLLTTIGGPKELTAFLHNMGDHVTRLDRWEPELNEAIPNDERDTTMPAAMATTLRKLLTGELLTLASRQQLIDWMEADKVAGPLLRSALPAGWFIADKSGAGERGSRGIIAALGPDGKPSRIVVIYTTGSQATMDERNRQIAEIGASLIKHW
VIM-2 confirm 2: VIM-2 metallo-beta-lactamase inhibitors, confirmation, biochemical, epi-absorbance, hits shared with IMP-1 screen. shares compounds with VIM-2 inhibitor. purified VIM-2, nitrocefin hydrolysis. inhibition, % at 5.6 µM. 96% of 1,300 active. AID 2187, 2009;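 active means inhibition of the VIM-2 beta-lactamase enzyme above about 11% from the earlier first-round screen, limit read from the data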;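 further: 0% = VIM-2 with DMSO and 100% = buffer wells without enzyme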
An asterisk follows results filed as active; nt = not tested or not shown.

SMILES | IMP-1 inh-1 | FID counter | HCV core dimer | VIM-2 inhibitor | IMP-1 inh-2 | VIM-2 FRET ctr | TEM-1 inh | VIM-2 confirm 2
Cc1c(NC(=O)C(C)OC(=O)c2cccc(S(=O)(=O)N(C)C)c2)c(=O)n(-c2ccccc2)n1C (configuration not stated) | -3 | -9 | -1 | -2 | nt | nt | nt | nt
Cc1ccccc1C(=O)Nc1nnc(SCC(=O)NCc2ccco2)s1 | -2 | -14 | 11 | 52* | -4 | 75* | -6 | 61*
O=C(O)c1[nH]c2ccc(Br)cc2c1CCN1C(=O)c2cccc([N+](=O)[O-])c2C1=O | -2 | -7 | 8 | 61* | -3 | 79* | -7 | 68*
FC(F)Oc1ccc(/C=N/n2c(Cc3ccc(Br)cc3)n[nH]c2=S)cc1 | -2 | -38 | -5 | -6 | nt | nt | nt | nt
COc1ccc([C@@H]2CC=C(C(=O)O)[C@H](c3ccccc3)N2S(=O)(=O)c2ccccc2C)cc1 | nt | nt | 9 | nt | nt | nt | nt | nt
COc1ccccc1C(=O)Nc1ccnn1C1CCN(Cc2cnn(C)c2C)CC1 | 0 | -2 | 1 | 57* | -4 | 1 | -6 | 0
Cc1ccc(NC(=O)c2ccc(Cl)c(NC(=O)c3cccs3)c2)cc1 | 0 | -22 | 9 | -2 | nt | nt | nt | nt
Cc1ccc(SCc2cc(=O)n3ccsc3n2)c(C)c1 | -4 | -4 | 9 | -3 | nt | nt | nt | nt
CC(Oc1ccc2c3c(c(=O)oc2c1)CCC3)C(=O)NC1CCN(Cc2ccccc2)CC1 (configuration not stated) | -3 | 11 | -5 | 22* | -3 | 2 | -6 | 31*
CCN1CCN(C(=O)CCn2c(=O)c3cccn3c3cccnc32)CC1 | -3 | -1 | 3 | 17* | -2 | 2 | -4 | 25*
Cc1cc2cc(C)c3nnc(SCC(=O)NCc4ccco4)n3c2cc1C | -4 | -34 | 4 | 13* | -1 | 8 | 0 | 24*
Cc1nc2ncccn2c1-c1csc(Nc2ccc(S(N)(=O)=O)cc2)n1 | -3 | -4 | 3 | 17* | -2 | -3 | -7 | 28*
O=C(O)CN1C(=O)/C(=C/C=C/c2ccccc2)SC1=S | -1 | -22 | 3 | -2 | nt | nt | nt | nt
Nc1ccc(N2CCN(CCCCN3C(=O)C4CCCN4C3=O)CC2)cc1 (configuration not stated) | -3 | -2 | -9 | 25* | -10 | -6 | -6 | 11*
COc1ccc(OCc2cc(=O)[nH]c3ccccc23)cc1 | -4 | -15 | 0 | -2 | nt | nt | nt | nt
O=C1CS/C(=N\N=C\c2ccco2)N1c1ccccc1 | -3 | -15 | 30 | -3 | nt | nt | nt | nt
CN(C(=O)Nc1ccc(Cl)c(Cl)c1)c1ccccc1C(=O)O | -4 | 5 | -2 | -4 | nt | nt | nt | nt
CC(=O)c1c2c3c(cccc3n(C)c1=O)C(=O)c1ccccc1-2 | 3 | 23 | -4 | 22* | -2 | -3 | -4 | 30*
COC(=O)c1ccc2c(c1)C(C)(C)C(/C=C/c1ccccc1O)=[N+]2C | -2 | -28 | 7 | 0 | nt | nt | nt | nt
C/C(N)=C(/C#N)C(=O)CSc1ccccc1F | -2 | -8 | 1 | -1 | nt | nt | nt | nt
CCN1CCN(c2ccc(N=Cc3ccc(O)cc3O)cc2)CC1 | -5 | 17 | -1 | 27* | -7 | -3 | -10 | 45*
CCOC(=O)c1nnn2c1nc(SCC(C)=O)c1ccccc12 | -2 | -1 | 3 | 7 | nt | nt | nt | nt
CCC(c1n[nH]c(=S)n1-c1ccccc1)N(C)C (configuration not stated) | -6 | 0 | 0 | 17* | -3 | 34* | -4 | 26*
C=CCn1c(=N)c(C(=O)OCC)cc2c(=O)n3cccc(C)c3nc21 | -3 | 13 | 1 | 13* | -3 | -44 | -5 | 26*

From PubChem BioAssay
